In paper PMC2978887 (Calcified Tissue International, 2010):
Read-outs that look alike come from different tables or passages of the source. Values belong to the molecule of their own block, whether it stands above or below them.

Experiments:
serum calcium [1] = assay: Serum calcium pharmacodynamic response to teriparatide; assay type: in vivo, postmenopausal women with osteoporosis; settings: for predose serum calcium, mean ± SE: samples 16–24 h postdose
Method in brief: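 Unadjusted total serum calcium measured in all patients at baseline and 4–6 h postdose at months 1, 3, 6, 12, 18 and 24, at three laboratories using identical, cross-calibrated methods. Samples falling 16–24 h postdose served as predose values.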

serum calcium [2] = settings: rats; subcutaneous injections every hour for six injections; cited from earlier work
[3] = Population pharmacokinetics of teriparatide after subcutaneous injection; assay type: in vivo, postmenopausal women with osteoporosis
Method in brief: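 Serum drug levels measured in a 360-patient subset at months 1, 3, 6, 12 and 18, one sample per visit within a 0–30 min, 30 min–1 h, 1–2 h, 2–3 h or 3–4 h postdose window. Serum stored at -70°C; two-site immunoradiometric assay using bead-bound capture and 125I-labelled detection antibodies to PTH 1–34. Standard curve 9.8–20,000 pg/ml; quantifiable range 50–2,000 pg/ml; accuracy and precision ±20%.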

[4] = Adverse events commonly associated with hypercalcemia, Fracture Prevention Trial; assay type: in vivo, postmenopausal women with osteoporosis; settings: teriparatide 20 μg/day; overall cohort (n = 541)
Method in brief: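 Events typical of hypercalcemia were collected throughout the trial in women randomized to once-daily subcutaneous teriparatide or placebo. They were tabulated for the whole teriparatide cohort and for the subset whose 4–6 h postdose serum calcium exceeded 10.6 mg/dl.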

[5] = cited from earlier work
[6] = cited from earlier work; remark: listed apart in the source
[7] = cited from earlier work; remark: listed apart in the source
[8] = daily injections of teriparatide 20 µg
[9] = indirect-response PK–PD model, teriparatide 20 μg sc, 360 patients
[10] = comparing 10th and 90th percentiles of body weight (51–80 kg), population PK
[11] = female, human, serum, sc, 20 ug

EC50, teriparatide concentration required to produce 50% of the maximum calcium effect (serum calcium [1]; indirect-response PK–PD model, serum teriparatide): 0.054 ng/mL
patients with a predose serum calcium >11.0 mg/dl (serum calcium [1]; teriparatide 20 μg): no
patients with serum calcium above the upper limit of normal (10.6 mg/dl) 4–6 h after dosing (serum calcium [1]; teriparatide 20 µg group, fifty patients, placebo 1.1%): 9.4%
persistent hypercalcemia (serum calcium [1]; teriparatide 20 μg sc daily, median 21 months' treatment): not observed
patients with a predose serum calcium value >10.6 mg/dl (serum calcium [1]; teriparatide 20 μg, 1/223 patients): 0.4%
total duration of exposure to the peptide ([3]; 20 μg sc once daily): approximately 4 h
duration of exposure above basal endogenous PTH concentrations (28 pg/ml) ([3]; 20 μg sc, molar basis, concentration–time profile extrapolated to infinite time): about 4 h
prolongation in Tmax in heavier patients [3, 10]: 2.3 min
reduction in Cmax in heavier patients [3, 10]: 26%
CL/F [3, 11]: ~1030 mL/min
Tmax [3, 11]: ~30 min
level at 3 h [3, 11]: < 0.05 ng/mL
slower rate of absorption, thigh vs abdominal wall injection ([3]; population PK covariate estimate, 20 μg sc): 21%
half-life based upon Ka (ln 2/Ka) ([3]; population PK model, 20 μg sc): 1.1 h
Molecule: CC[C@H](C)[C@H](NC(=O)[C@H](CCC(=O)O)NC(=O)[C@H](CO)NC(=O)[C@@H](NC(=O)[C@@H](N)CO)C(C)C)C(=O)N[C@@H](CCC(N)=O)C(=O)N[C@@H](CC(C)C)C(=O)N[C@@H](CCSC)C(=O)N[C@@H](Cc1cnc[nH]1)C(=O)N[C@@H](CC(N)=O)C(=O)N[C@@H](CC(C)C)C(=O)NCC(=O)N[C@@H](CCCCN)C(=O)N[C@@H](Cc1cnc[nH]1)C(=O)N[C@@H](CC(C)C)C(=O)N[C@@H](CC(N)=O)C(=O)N[C@@H](CO)C(=O)N[C@@H](CCSC)C(=O)N[C@@H](CCC(=O)O)C(=O)N[C@@H](CCCN=C(N)N)C(=O)N[C@H](C(=O)N[C@@H](CCC(=O)O)C(=O)N[C@@H](Cc1c[nH]c2ccccc12)C(=O)N[C@@H](CC(C)C)C(=O)N[C@@H](CCCN=C(N)N)C(=O)N[C@@H](CCCCN)C(=O)N[C@@H](CCCCN)C(=O)N[C@@H](CC(C)C)C(=O)N[C@@H](CCC(N)=O)C(=O)N[C@@H](CC(=O)O)C(=O)N[C@H](C(=O)N[C@@H](Cc1cnc[nH]1)C(=O)N[C@@H](CC(N)=O)C(=O)N[C@@H](Cc1ccccc1)C(=O)O)C(C)C)C(C)C [teriparatide, recombinant human parathyroid hormone (rhPTH[1–34])]
predose serum calcium, mean ± SE (serum calcium [1]; 1 month, teriparatide 20 μg): 9.19 ± 0.03 mg/dL
predose serum calcium, mean ± SE (serum calcium [1]; 3 months, teriparatide 20 μg): 9.12 ± 0.08 mg/dL
predose serum calcium, mean ± SE (serum calcium [1]; 6 months, teriparatide 20 μg): 9.29 ± 0.03 mg/dL
predose serum calcium, mean ± SE (serum calcium [1]; 12 months, teriparatide 20 μg): 9.40 ± 0.03 mg/dL
predose serum calcium, mean ± SE (serum calcium [1]; 18 months, teriparatide 20 μg): 9.30 ± 0.08 mg/dL
predose serum calcium, mean ± SE (serum calcium [1]; 24 months, teriparatide 20 μg): 9.26 ± 0.05 mg/dL
time after dosing at which serum calcium begins to increase (serum calcium [1]; [8]): approximately 2 h
time of maximum serum calcium concentration/effect after dosing (serum calcium [1]; [8]): 4.25 h
Emax, maximum calcemic response (serum calcium [1]; indirect-response PK–PD model, 62% CV): 19.5%
Kin, zero-order production rate for change in serum calcium (serum calcium [1]; [9]): 1.1 mg/(dl · hour)
Kout, first-order dissipation rate for calcium response (serum calcium [1]; [9]): 0.12 h⁻¹
time after dosing at which serum calcium begins to decline (serum calcium [1]; teriparatide 20 µg sc daily): approximately 6 h
time after each dose by which serum calcium returned to predose levels (serum calcium [1]; teriparatide 20 µg sc daily): 16 to 24 h
sustained elevated serum calcium concentrations (serum calcium [2]): sustained elevated serum calcium concentrations occurred
Abdominal pain [4]: 48 (8.9%) n (%)
Anorexia [4]: 8 (1.5%) n (%)
Arrhythmias [4]: 9 (1.7%) n (%)
Constipation [4]: 32 (5.9%) n (%)
Depression [4]: 21 (3.9%) n (%)
Headache [4]: 44 (8.1%) n (%)
Hypertension [4]: 41 (7.6%) n (%)
Nausea [4]: 51 (9.4%) n (%)
Pancreatitis [4]: 1 (0.2%) n (%)
Peptic ulcer/gastritis [4]: 8 (1.5%) n (%)
Vomiting [4]: 19 (3.5%) n (%)
bioavailability [5]: 95%
half-life following injection [5]: 60 min
time to peak concentration following injection [5]: 30 min
true elimination half-life following intravenous administration ([5]; intravenous): 5 min

Molecule: parathyroid hormone [PTH]
half-life (clearance of the endogenous hormone) [6]: < 2 min

Molecule: rhPTH(1–84): full human recombinant PTH, available for treatment of osteoporosis in some countries at a daily dose of 100 μg
bioavailability [7]: 55%
apparent terminal half-life ([7]; sc): 90 to 150 min
time of first peak of serum concentration–time profile after dosing ([7]; single-dose sc, dose range 0.02–5.0 μg/kg): 5 to 10 min
